# Many of the other results were omitted from the sample, so hits are more common in it than they were.
# H69AR inhibit: proliferation blockers of H69AR lung cancer cells, primary screen, cell-based, human, 86K library; 85,000 tested, 6% active; viability, % at 10 µM; H69AR lung tumor viability, ATP luminescence, 72 h; active compounds read low;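 active = viability at or below 40%; inactive = viability above 40%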;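 also: multidrug resistant small cell line overexpressing MRP-1 efflux transporter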
# HCT116 PTEN-null: growth suppression of PTEN-null HCT116, primary screen, cell-based, CellTiter-Glo; HCT116 PTEN-null viability, 60 h; active compounds read low; viability, % at 10 µM; 140,000 tested, 1.2% active; AID 827, 2007;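 active = viability at or below a set limit, 4 SD under the median of all tested compounds, cut at about 3.7% in these data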;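 also: PTEN knockout HCT116 line with beta catenin targeted HCT116 as companion control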
# bCat KO growth: primary screen for growth suppressors in beta-catenin knockout HCT116 cells (colon tumor, human); HCT116 beta-catenin knockout viability, CellTiter-Glo, 60 h; active compounds read low; viability, % at 10 µM; 140,000 tested, 1.5% active; AID 818, 2007;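 active = viability at or under a set limit, the compound median less 4 SD, cut at about 6% in these data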
# Lung fibro prol: antiproliferative effect on LL 47 fibroblasts – human, LL 47 cells, CellTiter-Glo luminescence, primary screen; LL 47 human lung fibroblast viability, ATP luminescence; active compounds read low; viability, % at 10 µM; 85,000 tested, 1.1% active; AID 719, 2007;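 active = viability at or below 50% in the single dose screen; inactive = viability above 50%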;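 also: compound exposure lasted 72 h before the ATP readout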
#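 Test system: LL 47 human lung fibroblasts; Quantity: 1,150 cells/well; Buffer or medium: IMEM plus 15% FBS; Dosing: tenfold compound dosing solution, DMSO at 0.1%; Timing: overnight cell rest, 72 h compound treatment at 37 °C; Detection: ATP-based CellTiter-Glo luminescent readout; Read-out basis: viability percentage against median untreated-cell control; Controls: cell-only wells, no compound.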
# PTK2B oligo ant: antagonists of Pyk2 self-association, primary screen, Q293 cells, FERM NanoBiT luminescence, HTS. Protein-tyrosine kinase 2-beta (Homo sapiens), Q14289. 99,000 tested, 0.83% active. z-score (the deposit names both 25 µM and 10 µM). active compounds read low;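 active = Z-score of -3 or lower, scaled per plate to the spread of control and sample wells; inactive = z-score above -3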;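 also: negative z-score means lost luminescence so less FERM oligomerization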
# HUVEC inhibit: inhibitors of HUVEC proliferation, primary screen, cell-based, 384-well; AID 648, 2007; viability, % at 10 µM (by protocol); CellTiter-Glo luminescence, 72 h; active compounds read low; 86,000 tested, 1.1% active;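 active = viability at or below 30%; inactive = viability above 30%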
# Numbers stand for hits; – = inactive; · = not tested or not shown.
SMILES,H69AR inhibit,HCT116 PTEN-null,bCat KO growth,Lung fibro prol,PTK2B oligo ant,HUVEC inhibit
CCOc1cc(/C=C2/C(=O)NC(=O)N(c3ccc(CC)cc3)C2=O)ccc1OC(=O)c1cccs1,·,–,–,·,–,·
Cc1oc(C(=O)Nc2ccc(O)cc2)cc1COc1ccccc1,29.4,–,–,–,–,–
C=C1C(O)(c2ccccc2)C2CC[N+]1(C)CC2 (stereo not drawn),–,–,–,–,–,–
CCCOC(=O)c1c(N)n(Cc2cccs2)c2nc3ccccc3nc12,–,–,–,–,–,–
CCCCCn1c(N)c(C(=O)NCc2cccs2)c2nc3ccccc3nc21,31.8,–,–,–,·,–
CCN(CC)CCNC(=O)c1c(O)c2ccccc2n(Cc2ccccc2)c1=O,26.6,–,–,–,–,–
CSc1nnc(C2CCNCC2)n1C,–,–,–,–,–,–
CCCCn1c(=O)c(C(=O)Nc2cnccn2)c(O)c2ccccc21,14.1,–,–,48.3,–,–
CCC(=NCCCn1ccnc1)c1c(O)n(Cc2ccccc2)c(=O)[nH]c1=O,–,–,–,–,–,–
COc1cc(C2SCC(=O)Nc3c2c(=O)[nH]n3C2CCCCCC2)cc(OC)c1OC (stereo not drawn),·,–,–,·,–,·
CCCCn1c(N)c(C(=O)NCc2cccs2)c2nc3ccccc3nc21,35.1,–,–,–,–,–
S=C1NCCN1,–,–,–,–,·,–
COC(=O)c1cc(COc2cc(C)cc3oc(=O)c4c(c23)CCC4)c(C)o1,–,·,·,–,·,–
COCCOC(=O)C1=C(N)Oc2c(c(=O)oc3ccccc23)[C@@]12C(=O)Nc1ccccc12,–,–,–,–,–,–
O=C(Nc1ccc(Cl)cc1C(=O)c1ccccc1Cl)c1ccco1,·,–,–,·,–,·
OCC12COC3c4ccccc4C(OC1)N32 (stereo not drawn),–,–,–,–,–,–
CCOP(=O)(Cc1cc(C#N)oc1C)OCC,·,–,–,·,·,·
CN(Cc1ccccc1)C(=C(Cl)Cl)/C(=C1/NCCN1Cc1ccc(Cl)nc1)[N+](=O)[O-],–,–,–,–,–,–
CCCCn1c(O)c(C(CC)=NCc2cccnc2)c(=O)[nH]c1=O,–,–,–,–,–,–
CN1CCC(O)(c2ccccc2)C(C(=O)c2ccccc2)C1 (stereo not drawn),–,–,5.3,–,–,–
O=C(c1ccc2c(=O)n(Cc3ccc4c(c3)OCO4)c(=S)[nH]c2c1)N1CCC2(CC1)OCCO2,31.6,–,–,–,–,–
O=C(C1CCN(S(=O)(=O)N2CCOCC2)CC1)N1CCC2(CC1)OCCO2,–,–,–,–,–,–
CCCCn1c(=O)c(C(=O)Nc2nc3ccccc3[nH]2)c(O)c2ccccc21,8.5,·,·,–,·,–
CC(C)CCn1c(=O)c(C(=O)Nc2ccccc2S(N)(=O)=O)c(O)c2ccccc21,7.4,–,–,–,–,–
Nc1c(C(=O)NCCCc2ccccc2)c2nc3ccccc3nc2n1Cc1cccs1,–,1.9,2.9,–,–,–
SMILES,H69AR inhibit,HCT116 PTEN-null,bCat KO growth,Lung fibro prol,PTK2B oligo ant,HUVEC inhibit
Nc1cc(Cl)c2nonc2c1[N+](=O)[O-],·,2.2,4.9,·,·,·
CN1CCN(c2ccc(C(N)=O)cc2N)CC1,–,–,–,–,–,–
CCN(CC)CCCNC(=O)c1c(O)c2ccccc2n(Cc2ccccc2)c1=O,9.1,–,–,–,–,–
CCOc1cccc(OCC)c2c(C)[n+](CC3CCCO3)c(C)c1-2 (stereo not drawn),32.1,–,–,–,–,–
CCOC(=O)C1=C(N)Oc2cc(C)oc(=O)c2C12C(=O)N1c3c(cc(OC)cc32)C(C)=CC1(C)C (stereo not drawn),31.4,–,–,–,–,–
Cc1nn(C)cc1/C=C1/CC2C3CC=C4CC(O)CCC4(C)C3CCC2(C)C1=O (stereo not drawn),9.0,·,·,–,–,–
CCOC(=O)c1c(C)n(Cc2ccccc2)c2ccc(OCC(O)Cn3nc(C)cc3C)cc12 (stereo not drawn),12.2,–,–,–,–,–
Cc1cccn2c(=O)c3c(nc12)N1CCC(Cc2ccccc2)CC1C1(C3)C(=O)N(C)C(=O)N(C)C1=O (stereo not drawn),28.8,–,–,–,–,–
Cc1cc(Oc2ccc(C(F)(F)F)cc2[N+](=O)[O-])c2c3c(c(=O)oc2c1)CCCC3,·,–,–,·,·,·
Clc1ccc(COC(Cn2ccnc2)c2ccc(Cl)cc2Cl)c(Cl)c1 (stereo not drawn),2.3,–,–,–,·,–
O=P(NS(=O)(=O)c1ccc(Br)cc1)(Oc1ccccc1)Oc1ccccc1,–,–,–,–,–,–
COCCCNC(=O)c1c(NC(=O)c2ccccc2)n(Cc2ccccc2)c2nc3ccccc3nc12,·,·,·,·,–,·
COc1cccc(OC)c1C1=NCC(=O)Nc2c1oc1ccc(Br)cc21,34.3,–,–,–,·,–
C/C(=N\Nc1cccc2ccccc12)c1c(O)n(Cc2ccccc2)c(=O)[nH]c1=O,·,–,–,·,·,·
CC(C)N1CCN(c2ccc(O)cc2)CC1,·,–,–,·,·,·
CC(C)COP(=O)(OCC(C)C)C(O)c1cccnc1 (stereo not drawn),·,–,–,·,·,·
CCN1CCC(O)(c2ccccc2)C(C(=O)c2ccccc2)C1 (stereo not drawn),–,·,·,–,–,–
O=c1[nH]c(=O)n(CCC2=CCCCC2)c(O)c1C=NCc1cccnc1,–,–,–,–,-3.19,–
COc1ccc(Cn2c(N)c(C(=O)NCc3ccco3)c3nc4ccccc4nc32)cc1,38.4,–,–,–,–,–
CCCCn1c(NC(=O)c2ccco2)c(C(=O)OCC)c2nc3ccccc3nc21,–,–,–,–,–,–
CCCCOCCCn1c(N)c(C(=O)OCCOC)c2nc3ccccc3nc21,–,–,–,–,–,–
CCOC(=O)c1c(C)n(Cc2ccccc2)c2ccc(OCC(O)Cn3nc(C)nc3C)cc12 (stereo not drawn),–,–,–,–,·,–
CCN(CC)CCN=Cc1c(O)n(CCC2=CCCCC2)c(=O)[nH]c1=O,–,–,–,–,–,–
Cc1ccc(NC(=O)CN2C(=O)CN=C(c3ccccc3)c3cc(Cl)ccc32)cc1,24.6,–,–,–,·,–
Nc1c(C(=O)NCc2ccco2)c2nc3ccccc3nc2n1Cc1ccc(F)cc1,22.0,–,–,–,–,–
CN(C)C=C1C(=O)N(C2CCCCC2)C(=O)N(C2CCCCC2)C1=O,31.1,–,–,–,–,–
Cc1ccc(N2C(=O)/C(=C/c3ccc(CN(CCC#N)S(C)(=O)=O)o3)C(=O)NC2=S)cc1,·,–,–,·,–,·
O=C(O)c1nonc1-c1nonc1C(=O)O,–,–,–,–,–,–

# From PubChem BioAssay
